Measurements published in ChEMBL document CHEMBL1157903, “Synthesis and structure-activity relationships of 2-aryl-4-oxazolylmethoxy benzylglycines and 2-aryl-4-thiazolylmethoxy benzylglycines as novel, potent PPARalpha selective activators- PPARalpha and PPARgamma selectivity modulation” (Bioorg Med Chem Lett, 2010).

Tests used:
[1] = target: T1, Peroxisome proliferator-activated receptor alpha (Homo sapiens, UniProt Q07869); assay: Agonist activity against human Gal4-fussed PPARalpha in HEK293 cells by luciferase reporter gene assay; format: functional, cell-based
T1 sequence (Q07869 whole entry): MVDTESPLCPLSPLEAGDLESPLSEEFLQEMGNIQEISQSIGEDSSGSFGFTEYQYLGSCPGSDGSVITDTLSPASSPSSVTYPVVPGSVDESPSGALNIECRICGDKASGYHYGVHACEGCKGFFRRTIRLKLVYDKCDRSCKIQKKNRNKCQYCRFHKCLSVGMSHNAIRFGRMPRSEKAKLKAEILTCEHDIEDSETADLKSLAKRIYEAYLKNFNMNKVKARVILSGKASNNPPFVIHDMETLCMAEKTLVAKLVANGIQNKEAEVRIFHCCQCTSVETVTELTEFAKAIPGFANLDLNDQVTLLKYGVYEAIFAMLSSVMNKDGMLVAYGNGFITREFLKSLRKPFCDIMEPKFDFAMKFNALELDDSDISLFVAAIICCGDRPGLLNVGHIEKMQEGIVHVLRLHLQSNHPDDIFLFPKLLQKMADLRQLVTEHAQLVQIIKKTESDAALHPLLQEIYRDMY
Procedure, shortened: (§1)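 Transactivation assay in HEK293 cells with a luciferase reporter. After cell lysis, luciferin is added and luminescence is read. EC50 is the ligand concentration giving half-maximal fold induction. Maximal efficacy is expressed as % of standards, with fenofibrate at 100 µM = 100% for PPARα and rosiglitazone at 1 µM = 100% for PPARγ. Data are normalized to known agonists at 1 µM.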

[2] = target: T2, Peroxisome proliferator-activated receptor alpha (Homo sapiens) (UniProt Q07869); assay: Agonist activity against human Gal4-fussed PPARalpha by luciferase reporter gene assay relative to finofibrate; format: functional
T2 sequence (whole entry): T1 sequence (Q07869 whole entry)
Procedure, shortened: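 Gal4-fused human PPARα transactivation in HEK293 cells with a luciferase reporter, read as luminescence after cell lysis and luciferin addition. EC50 is the ligand concentration (µM) giving half-maximal fold induction. Maximal efficacy is expressed as a percentage of fenofibrate at 100 µM (set as 100%). Intrinsic activity is the response at 1 µM as a percentage of the standard at 1 µM.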

[3] = target: T3, Peroxisome proliferator-activated receptor gamma (Homo sapiens, UniProt P37231); assay: Agonist activity against human Gal4-fussed PPARgamma in HEK293 cells by luciferase reporter gene assay; format: functional, cell-based; procedure, shortened: as §1
T3 sequence (P37231 whole entry): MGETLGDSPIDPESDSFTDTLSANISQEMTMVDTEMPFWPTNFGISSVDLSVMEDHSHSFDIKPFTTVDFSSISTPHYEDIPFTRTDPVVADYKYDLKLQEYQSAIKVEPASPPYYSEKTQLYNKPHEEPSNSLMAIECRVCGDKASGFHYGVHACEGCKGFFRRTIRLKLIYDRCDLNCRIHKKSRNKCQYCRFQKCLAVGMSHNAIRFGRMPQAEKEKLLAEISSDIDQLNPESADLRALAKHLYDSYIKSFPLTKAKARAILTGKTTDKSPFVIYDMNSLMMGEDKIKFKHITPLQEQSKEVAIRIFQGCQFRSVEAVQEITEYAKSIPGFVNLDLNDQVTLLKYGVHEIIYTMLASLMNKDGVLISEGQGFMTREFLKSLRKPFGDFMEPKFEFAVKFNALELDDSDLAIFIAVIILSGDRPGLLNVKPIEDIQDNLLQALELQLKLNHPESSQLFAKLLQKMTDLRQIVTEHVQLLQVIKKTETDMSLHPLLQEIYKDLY

[4] = target: T4, Peroxisome proliferator-activated receptor gamma (Homo sapiens) (UniProt P37231); assay: Agonist activity against human Gal4-fussed PPARgamma by luciferase reporter gene assay relative to rosiglitazone
T4 sequence (whole entry): T3 sequence (P37231 whole entry)

[5] = Agonist activity at hamster PPARalpha; format: functional, Cricetulus griseus
Hamster [6] = assay: Antidyslipidemic activity in hamster assessed as decrease in HDL level at 10 mg/kg, po; format: functional, Cricetinae; parameters: scale not given: the % may be the effect or the level left
Procedure, shortened: (§2)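 Hamsters kept on high-fat diet for 2 weeks, then dosed 10 mg/kg by oral gavage once daily for 21 days (n = 8). Vehicle: 5% cremophor, 10% NMP, 5% EtOH, 80% water. HDL-c and TG measured at study end. Statistics by Dunnett test, p < 0.05.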

Hamster [7] = assay: Antidyslipidemic activity in hamster assessed as decrease in triglyceride level at 10 mg/kg, po; format: functional, Cricetinae; parameters: scale not given: the % may be the effect or the level left; procedure, shortened: as §2
[8] = Drug level in hamster liver at 10 mg/kg, po; format: ADME, organism-based; parameters: dose 10 mg/kg, route oral; conditions: cricetinae, in vivo, read-out: Drug uptake
Procedure, shortened: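 High-fat-fed hamsters (2 weeks on diet), 10 mg/kg po once daily for 21 days (n = 8). Vehicle: 5% cremophor/10% NMP/5% EtOH/80% water. Liver drug level taken 1 h post-dose in the fed state.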

[9] = Drug level in hamster plasma at 10 mg/kg, po; format: ADME, organism-based; parameters: dose 10 mg/kg, route oral; conditions: cricetinae, in vivo, read-out: Drug uptake
Procedure, shortened: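 High-fat-fed hamsters (2 weeks on diet), 10 mg/kg po once daily for 21 days (n = 8). Vehicle: 5% cremophor/10% NMP/5% EtOH/80% water. Plasma drug level taken in the fasted state at 18 h post-dose.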

[10] = Volume of distribution at steady state Sprague-Dawley rat at 5 mg/kg, iv and 10 mg/kg, po; format: ADME, organism-based; conditions: in vivo, read-out: Vdss
Procedure, shortened: (§3)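 Male Sprague-Dawley rats (n = 2) given 5 mg/kg IV and 10 mg/kg PO. Vehicle: 10% NMP, 20% PEG-400, 70% potassium phosphate buffer.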

[11] = Clearance in Sprague-Dawley rat at 5 mg/kg, iv and 10 mg/kg, po; format: ADME, organism-based; conditions: in vivo; procedure, shortened: as §3
[12] = Half life in Sprague-Dawley rat at 5 mg/kg, iv and 10 mg/kg, po; format: ADME, organism-based; conditions: in vivo; procedure, shortened: as §3
[13] = Mean retention time in Sprague-Dawley rat at 5 mg/kg, iv and 10 mg/kg, po; format: ADME, organism-based; conditions: in vivo; procedure, shortened: as §3
[14] = Oral bioavailability in Sprague-Dawley rat at 10 mg/kg; format: ADME, organism-based; conditions: in vivo
Procedure, shortened: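 Male Sprague-Dawley rats (n = 2). Oral dose 10 mg/kg, with 5 mg/kg IV for comparison. Vehicle: 10% NMP, 20% PEG-400, 70% potassium phosphate buffer.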

Hamster [15] = assay: Induction of PDK4 mRNA level in hamster liver at 10 mg/kg, po after 6 hrs relative to fenofibrate; format: functional, Cricetinae
Procedure, shortened: (§4)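 Single oral dose of 10 mpk in hamsters, with fenofibrate reference at 100 mpk. Liver PDK4 and HD mRNA measured at 6 h post-dose. Values expressed relative to fenofibrate, set as 100%.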

Hamster [16] = assay: Induction of hydrase mRNA level in hamster liver at 10 mg/kg, po after 6 hrs relative to fenofibrate; format: functional, Cricetinae; procedure, shortened: as §4
Cricetulus griseus = organism: Cricetulus griseus; assay: Agonist activity at hamster PPARalpha relative to fenofibrate; format: functional

SMILES	EC50 [1]	Emax [2]	EC50 [3]	Emax [4]	further results
COC(=O)N(CC(=O)O)Cc1cccc(OCc2coc(-c3ccc(F)cc3F)n2)c1	1.09 µM	78%	> 25 µM		
COC(=O)N(CC(=O)O)Cc1cccc(OCc2csc(-c3ccccc3)n2)c1	0.304 µM	70%	> 25 µM		
COc1cc(OC(=O)N(CC(=O)O)[C@@H](C)c2cccc(OCc3coc(-c4ccc(Cl)cc4)n3)c2)ccc1F	0.051 µM	64%	1.44 µM	74%	
COC(=O)N(CC(=O)O)Cc1cccc(OCc2csc(-c3ccc(C(F)(F)F)cc3)n2)c1	0.0466 µM	73%	3.44 µM	73%	EC50 [5]: 0.811 µM; Activity (Hamster [6]): 52%; Activity (Hamster [7]): 72%; concentration [8]: 86.8 µM; Vd [10]: 0.3 L/kg; clearance [11]: 0.03 L/h/kg; half-life [12]: 7.9 h; MRT [13]: 6 h; bioavailability [14]: 75%; Activity (Hamster [15]): 308%; Activity (Hamster [16]): 126%; Emax (Cricetulus griseus): 65%
COc1cccc(OC(=O)N(CC(=O)O)[C@@H](C)c2cccc(OCc3coc(-c4ccc(Cl)cc4)n3)c2)c1	0.013 µM	69%	0.772 µM	95%	EC50 [5]: 0.066 µM; Activity (Hamster [6]): 39%; Activity (Hamster [7]): 49%; Emax (Cricetulus griseus): 71%
C[C@@H](c1cccc(OCc2coc(-c3ccc(Cl)cc3)n2)c1)N(CC(=O)O)C(=O)Oc1ccccc1	0.145 µM	53%	1.69 µM	43%	
COC(=O)N(CC(=O)O)Cc1cccc(OCc2csc(-c3ccccc3Cl)n2)c1	> 2.5 µM		5.04 µM	55%	
COc1ccc(OC(=O)N(CC(=O)O)[C@@H](C)c2cccc(OCc3coc(-c4ccc(Cl)cc4)n3)c2)cc1	0.066 µM	69%	0.97 µM	62%	
COC(=O)N(CC(=O)O)[C@@H](C)c1cccc(OCc2coc(-c3ccc(C)cc3)n2)c1	0.087 µM	87%	20.7 µM	130%	
COC(=O)N(CC(=O)O)[C@@H](C)c1cccc(OCc2coc(-c3ccc(Cl)cc3)n2)c1	0.073 µM	65%	> 8.3 µM	189%	
Cc1ccc(F)c(OC(=O)N(CC(=O)O)[C@@H](C)c2cccc(OCc3coc(-c4ccc(Cl)cc4)n3)c2)c1	0.471 µM	56%	0.71 µM	58%	
Cc1cccc(OC(=O)N(CC(=O)O)[C@@H](C)c2cccc(OCc3coc(-c4ccc(Cl)cc4)n3)c2)c1	0.022 µM	62%	0.571 µM	83%	

Continued, in another order:

EC50 [1]	Emax [2]	EC50 [3]	Emax [4]	SMILES	further results
0.0418 µM	71%	9.29 µM	84%	COC(=O)N(CC(=O)O)Cc1cccc(OCc2csc(-c3ccc(C)cc3)n2)c1	
0.064 µM	78%	9.19 µM	46%	COC(=O)N(CC(=O)O)Cc1cccc(OCc2coc(-c3ccc(Cl)cc3)n2)c1	EC50 [5]: 0.979 µM; Activity (Hamster [6]): 44%; Activity (Hamster [7]): 84%; concentration [8]: 83.8 µM; concentration [9]: 72.9 µM; Vd [10]: 0.2 L/kg; clearance [11]: 0.042 L/h/kg; half-life [12]: 4.6 h; MRT [13]: 10.7 h; bioavailability [14]: 75%; Activity (Hamster [15]): 505%; Activity (Hamster [16]): 192%; Emax (Cricetulus griseus): 84%
0.235 µM	88%	> 25 µM		COC(=O)N(CC(=O)O)Cc1cccc(OCc2coc(-c3ccc(F)cc3)n2)c1	
0.395 µM	97%	6.39 µM	54%	COC(=O)N(CC(=O)O)Cc1cccc(OCc2coc(-c3ccc(F)c(Cl)c3)n2)c1	
0.0299 µM	85%	15.6 µM	94%	COC(=O)N(CC(=O)O)Cc1cccc(OCc2coc(-c3ccc(C)cc3)n2)c1	
1.23 µM	105%	> 25 µM		COC(=O)N(CC(=O)O)Cc1cccc(OCc2coc(-c3ccccc3)n2)c1	
0.451 µM	92%	> 25 µM		COC(=O)N(CC(=O)O)Cc1cccc(OCc2coc(-c3cccc(C)c3)n2)c1	
	79%		82%	COC(=O)N(CC(=O)O)Cc1cccc(OCc2nc(-c3ccc(Cl)cc3)oc2C)c1	Activity (Hamster [6]): 20%; Activity (Hamster [7]): 77%; Vd [10]: 0.7 L/kg; clearance [11]: 0.258 L/h/kg; half-life [12]: 3.2 h; MRT [13]: 2.8 h; Activity (Hamster [15]): 230%; Activity (Hamster [16]): 277%; Emax (Cricetulus griseus): 83%
0.09 µM	90%	4.69 µM	35%	COC(=O)N(CC(=O)O)Cc1cccc(OCc2csc(-c3ccc(Cl)cc3)n2)c1	
1.45 µM	117%	4.02 µM	54%	COC(=O)N(CC(=O)O)Cc1cccc(OCc2csc(-c3cccc(Cl)c3)n2)c1	
0.068 µM	74%	4.81 µM	34%	COC(=O)N(CC(=O)O)Cc1cccc(OCc2coc(-c3ccc(C(F)(F)F)cc3)n2)c1	
